From ChEMBL document CHEMBL4376838, “Discovery of Novel Celastrol Derivatives as Hsp90-Cdc37 Interaction Disruptors with Antitumor Activity” (J Med Chem, 2019)

What was measured:
A549 [1] = test: Antiproliferative activity against human A549 cells assessed as inhibition of cell growth at 1.5 uM incubated for 48 hrs by MTT assay relative to control; format: functional; settings: A549, 48 h, read-out: GI
A549 [2] = test: Antiproliferative activity against human A549 cells assessed as inhibition of cell growth incubated for 48 hrs by MTT assay; format: functional, cell-based; settings: A549, 48 h
Procedure, shortened: (§1)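 MTT read-out. Cells seeded at 5.0 × 10⁴ cells/ml and cultured 24 h, then exposed to the drug over a range of concentrations for 48 h, with matching DMSO as control. MTT (5 mg/ml) added for 4 h, supernatant removed, formazan dissolved in DMSO, OD read at 570 nm. Run in triplicate, mean ± SD (n = 3).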

MCF7 = test: Antiproliferative activity against human MCF7 cells assessed as inhibition of cell growth incubated for 48 hrs by MTT assay; format: functional, cell-based; settings: MCF7, 48 h; procedure, shortened: as §1
HOS = test: Antiproliferative activity against human HOS cells assessed as inhibition of cell growth incubated for 48 hrs by MTT assay; format: functional, cell-based; procedure, shortened: as §1
HepG2 = test: Antiproliferative activity against human HepG2 cells assessed as inhibition of cell growth incubated for 48 hrs by MTT assay; format: functional, cell-based; settings: HepG2, 48 h; procedure, shortened: as §1

| Compound | inhibition of growth at 1.5 µM (A549 [1]) | further results |
| --- | --- | --- |
| CC1=C(O)C(=O)C=C2C1=CC=C1[C@@]2(C)CC[C@@]2(C)[C@@H]3C[C@](C)(C(=O)OCCCCOC(=O)/C=C(\C#N)c4ccccc4)CC[C@]3(C)CC[C@]12C | 3.19% | – |
| CC1=C(O)C(=O)C=C2C1=CC=C1[C@@]2(C)CC[C@@]2(C)[C@@H]3C[C@](C)(C(=O)OCCCOC(=O)/C=C/c4ccc(F)cc4)CC[C@]3(C)CC[C@]12C | 37.6% | – |
| CC1=C(O)C(=O)C=C2C1=CC=C1[C@@]2(C)CC[C@@]2(C)[C@@H]3C[C@](C)(C(=O)OCCCOC(=O)/C(C#N)=C/c4ccccc4)CC[C@]3(C)CC[C@]12C | 19.1% | – |
| CC1=C(O)C(=O)C=C2C1=CC=C1[C@@]2(C)CC[C@@]2(C)[C@@H]3C[C@](C)(C(=O)OCCCCOC(=O)/C=C/c4ccc(C(F)(F)F)cc4)CC[C@]3(C)CC[C@]12C | 6.19% | – |
| CC1=C(O)C(=O)C=C2C1=CC=C1[C@@]2(C)CC[C@@]2(C)[C@@H]3C[C@](C)(C(=O)OCCCCOC(=O)/C=C/c4ccc(F)cc4)CC[C@]3(C)CC[C@]12C | 14.7% | – |
| CC1=C(O)C(=O)C=C2C1=CC=C1[C@@]2(C)CC[C@@]2(C)[C@@H]3C[C@](C)(C(=O)OCCOC(=O)/C(C#N)=C/c4ccc(F)cc4)CC[C@]3(C)CC[C@]12C | 26.1% | – |
| CC1=C(O)C(=O)C=C2C1=CC=C1[C@@]2(C)CC[C@@]2(C)[C@@H]3C[C@](C)(C(=O)OCCOC(=O)/C=C/c4ccc(C)cc4)CC[C@]3(C)CC[C@]12C | 28.6% | – |
| CC1=C(O)C(=O)C=C2C1=CC=C1[C@@]2(C)CC[C@@]2(C)[C@@H]3C[C@](C)(C(=O)OCCCCOC(=O)/C(C#N)=C/c4ccccc4)CC[C@]3(C)CC[C@]12C | 16.2% | – |
| CC1=C(O)C(=O)C=C2C1=CC=C1[C@@]2(C)CC[C@@]2(C)[C@@H]3C[C@](C)(C(=O)OCCCOC(=O)/C(C#N)=C/c4ccc(F)cc4)CC[C@]3(C)CC[C@]12C | 25% | – |
| CC1=C(O)C(=O)C=C2C1=CC=C1[C@@]2(C)CC[C@@]2(C)[C@@H]3C[C@](C)(C(=O)OCCCCOC(=O)/C(C#N)=C/c4ccc(C)cc4)CC[C@]3(C)CC[C@]12C | 16.5% | – |
| CC1=C(O)C(=O)C=C2C1=CC=C1[C@@]2(C)CC[C@@]2(C)[C@@H]3C[C@](C)(C(=O)OCCOC(=O)/C(C#N)=C/c4ccccc4)CC[C@]3(C)CC[C@]12C | 24.3% | – |
| CC1=C(O)C(=O)C=C2C1=CC=C1[C@@]2(C)CC[C@@]2(C)[C@@H]3C[C@](C)(C(=O)OCCOC(=O)/C=C(\C#N)c4ccc(C(F)(F)F)cc4)CC[C@]3(C)CC[C@]12C | 33.3% | – |
| CC1=C(O)C(=O)C=C2C1=CC=C1[C@@]2(C)CC[C@@]2(C)[C@@H]3C[C@](C)(C(=O)OCCCOC(=O)/C=C/c4ccc(C)cc4)CC[C@]3(C)CC[C@]12C | 29.1% | – |
| COc1ccc(/C=C/C(=O)OCCCOC(=O)[C@]2(C)CC[C@]3(C)CC[C@]4(C)C5=CC=C6C(=CC(=O)C(O)=C6C)[C@]5(C)CC[C@@]4(C)[C@@H]3C2)cc1 | 34.1% | – |
| COc1ccc(/C=C(\C#N)C(=O)OCCOC(=O)[C@]2(C)CC[C@]3(C)CC[C@]4(C)C5=CC=C6C(=CC(=O)C(O)=C6C)[C@]5(C)CC[C@@]4(C)[C@@H]3C2)cc1 | 16.6% | – |
| COc1ccc(/C=C(\C#N)C(=O)OCCCCOC(=O)[C@]2(C)CC[C@]3(C)CC[C@]4(C)C5=CC=C6C(=CC(=O)C(O)=C6C)[C@]5(C)CC[C@@]4(C)[C@@H]3C2)cc1 | 3.07% | – |
| CC1=C(O)C(=O)C=C2C1=CC=C1[C@@]2(C)CC[C@@]2(C)[C@@H]3C[C@](C)(C(=O)OCCCOC(=O)/C(C#N)=C/c4ccc(C)cc4)CC[C@]3(C)CC[C@]12C | 34.7% | – |
| COc1ccc(/C=C/C(=O)OCCCCOC(=O)[C@]2(C)CC[C@]3(C)CC[C@]4(C)C5=CC=C6C(=CC(=O)C(O)=C6C)[C@]5(C)CC[C@@]4(C)[C@@H]3C2)cc1 | 20.6% | – |
| CC1=C(O)C(=O)C=C2C1=CC=C1[C@@]2(C)CC[C@@]2(C)[C@@H]3C[C@](C)(C(=O)OCCCCOC(=O)/C=C(\C#N)c4ccc(C)cc4)CC[C@]3(C)CC[C@]12C | 9.74% | – |
| CC1=C(O)C(=O)C=C2C1=CC=C1[C@@]2(C)CC[C@@]2(C)[C@@H]3C[C@](C)(C(=O)OCCCCOC(=O)/C=C/c4ccccc4)CC[C@]3(C)CC[C@]12C | 13.3% | – |
| CC1=C(O)C(=O)C=C2C1=CC=C1[C@@]2(C)CC[C@@]2(C)[C@@H]3C[C@](C)(C(=O)OCCOC(=O)/C(C#N)=C/c4ccc(C)cc4)CC[C@]3(C)CC[C@]12C | 29.9% | – |
| CC1=C(O)C(=O)C=C2C1=CC=C1[C@@]2(C)CC[C@@]2(C)[C@@H]3C[C@](C)(C(=O)OCCOC(=O)/C=C/c4ccccc4)CC[C@]3(C)CC[C@]12C | 23% | – |

| Compound | inhibition of growth at 1.5 µM (A549 [1]) | further results |
| --- | --- | --- |
| CC1=C(O)C(=O)C=C2C1=CC=C1[C@@]2(C)CC[C@@]2(C)[C@@H]3C[C@](C)(C(=O)OC/C=C/COC(=O)/C=C(\C#N)c4ccccc4)CC[C@]3(C)CC[C@]12C | – | IC50 (A549 [2]): 3.54 µM; IC50 (MCF7): 2.86 µM; IC50 (HOS): 4.78 µM; IC50 (HepG2): 3.45 µM |
| CC1=C(O)C(=O)C=C2C1=CC=C1[C@@]2(C)CC[C@@]2(C)[C@@H]3C[C@](C)(C(=O)OCCCCOC(=O)/C=C(\C#N)c4ccc(F)cc4)CC[C@]3(C)CC[C@]12C | 32.1% | – |
| COc1ccc(/C=C(\C#N)C(=O)OCCCOC(=O)[C@]2(C)CC[C@]3(C)CC[C@]4(C)C5=CC=C6C(=CC(=O)C(O)=C6C)[C@]5(C)CC[C@@]4(C)[C@@H]3C2)cc1 | 18.6% | – |
| CC1=C(O)C(=O)C=C2C1=CC=C1[C@@]2(C)CC[C@@]2(C)[C@@H]3C[C@](C)(C(=O)OCCOC(=O)/C(C#N)=C/c4ccc(C(F)(F)F)cc4)CC[C@]3(C)CC[C@]12C | 16% | – |
| CC1=C(O)C(=O)C=C2C1=CC=C1[C@@]2(C)CC[C@@]2(C)[C@@H]3C[C@](C)(C(=O)OCCCOC(=O)/C(C#N)=C/c4ccc(C(F)(F)F)cc4)CC[C@]3(C)CC[C@]12C | 19.4% | – |
| COc1ccc(/C(C#N)=C/C(=O)OC/C=C/COC(=O)[C@]2(C)CC[C@]3(C)CC[C@]4(C)C5=CC=C6C(=CC(=O)C(O)=C6C)[C@]5(C)CC[C@@]4(C)[C@@H]3C2)cc1 | – | IC50 (A549 [2]): 1.34 µM; IC50 (MCF7): 1.44 µM; IC50 (HOS): 1.79 µM; IC50 (HepG2): 2.71 µM |
| COc1ccc(/C(C#N)=C/C(=O)OCCCCOC(=O)[C@]2(C)CC[C@]3(C)CC[C@]4(C)C5=CC=C6C(=CC(=O)C(O)=C6C)[C@]5(C)CC[C@@]4(C)[C@@H]3C2)cc1 | 9.57% | – |
| CC1=C(O)C(=O)C=C2C1=CC=C1[C@@]2(C)CC[C@@]2(C)[C@@H]3C[C@](C)(C(=O)OCCOC(=O)/C=C/c4ccc(F)cc4)CC[C@]3(C)CC[C@]12C | 27.7% | – |
| CC1=C(O)C(=O)C=C2C1=CC=C1[C@@]2(C)CC[C@@]2(C)[C@@H]3C[C@](C)(C(=O)OCCCOC(=O)/C=C/c4ccccc4)CC[C@]3(C)CC[C@]12C | 33.2% | – |
| CC1=C(O)C(=O)C=C2C1=CC=C1[C@@]2(C)CC[C@@]2(C)[C@@H]3C[C@](C)(C(=O)OC/C=C/COC(=O)/C=C(\C#N)c4ccc(F)cc4)CC[C@]3(C)CC[C@]12C | – | IC50 (A549 [2]): 1.84 µM; IC50 (MCF7): 1.11 µM; IC50 (HOS): 1.33 µM; IC50 (HepG2): 2.74 µM |
| COC(=O)[C@]12CCC(C)(C)C[C@H]1[C@H]1C(=O)C=C3[C@@]4(C)C=C(C#N)C(=O)C(C)(C)[C@@H]4CC[C@@]3(C)[C@]1(C)CC2 [BARDOXOLONE METHYL] | – | IC50 (A549 [2]): 0.52 µM; IC50 (MCF7): 0.85 µM; IC50 (HOS): 0.66 µM; IC50 (HepG2): 0.52 µM |
| CC1=C(O)C(=O)C=C2C1=CC=C1[C@@]2(C)CC[C@@]2(C)[C@@H]3C[C@](C)(C(=O)OCCCCOC(=O)/C(C#N)=C/c4ccc(C(F)(F)F)cc4)CC[C@]3(C)CC[C@]12C | 7.85% | – |
| CC1=C(O)C(=O)C=C2C1=CC=C1[C@@]2(C)CC[C@@]2(C)[C@@H]3C[C@](C)(C(=O)OCCCCOC(=O)/C(C#N)=C/c4ccc(F)cc4)CC[C@]3(C)CC[C@]12C | 19% | – |
| CC1=C(O)C(=O)C=C2C1=CC=C1[C@@]2(C)CC[C@@]2(C)[C@@H]3C[C@](C)(C(=O)OCCCCOC(=O)/C=C(\C#N)c4ccc(C(F)(F)F)cc4)CC[C@]3(C)CC[C@]12C | 18.3% | – |
| CC1=C(O)C(=O)C=C2C1=CC=C1[C@@]2(C)CC[C@@]2(C)[C@@H]3C[C@](C)(C(=O)OCCOC(=O)/C=C(\C#N)c4ccc(C)cc4)CC[C@]3(C)CC[C@]12C | 20.4% | – |
| CC1=C(O)C(=O)C=C2C1=CC=C1[C@@]2(C)CC[C@@]2(C)[C@@H]3C[C@](C)(C(=O)OCCOC(=O)/C=C/c4ccc(C(F)(F)F)cc4)CC[C@]3(C)CC[C@]12C | 26% | – |
| CC1=C(O)C(=O)C=C2C1=CC=C1[C@@]2(C)CC[C@@]2(C)[C@@H]3C[C@](C)(C(=O)OCCCCOC(=O)/C=C/c4ccc(C)cc4)CC[C@]3(C)CC[C@]12C | 19.9% | – |
| CC1=C(O)C(=O)C=C2C1=CC=C1[C@@]2(C)CC[C@@]2(C)[C@@H]3C[C@](C)(C(=O)OCCCOC(=O)/C=C(\C#N)c4ccc(C)cc4)CC[C@]3(C)CC[C@]12C | 21.6% | – |
| CC1=C(O)C(=O)C=C2C1=CC=C1[C@@]2(C)CC[C@@]2(C)[C@@H]3C[C@](C)(C(=O)OCCCOC(=O)/C=C(\C#N)c4ccc(C(F)(F)F)cc4)CC[C@]3(C)CC[C@]12C | 24.5% | – |
| COc1ccc(/C=C/C(=O)OCCOC(=O)[C@]2(C)CC[C@]3(C)CC[C@]4(C)C5=CC=C6C(=CC(=O)C(O)=C6C)[C@]5(C)CC[C@@]4(C)[C@@H]3C2)cc1 | 35.3% | – |
| CC1=C(O)C(=O)C=C2C1=CC=C1[C@@]2(C)CC[C@@]2(C)[C@@H]3C[C@](C)(C(=O)OCCCOC(=O)/C=C/c4ccc(C(F)(F)F)cc4)CC[C@]3(C)CC[C@]12C | 37.6% | – |
